Assay results from ChEMBL document CHEMBL1132412, “Antagonists of the platelet P2T receptor: a novel approach to antithrombotic therapy” (J Med Chem, 1999).

Columns and labels:
[1] = Platelet P2T receptor antagonist activity in human platelet assay; type: functional
How it was run: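 Human washed platelets in modified Tyrode buffer, stimulated to aggregate with ADP; aggregation followed turbidimetrically. Inhibition measured across a concentration range, pIC50 calculated from the concentration-response. Mean of four determinations (nine for one compound).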

[2] = species on record: Rattus norvegicus; assay: Recovery of ADP-induced platelet aggregation 20 minutes post dose. mean of four determinations and spread of results; type: functional
How it was run: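 Anesthetized rat; ADP-induced platelet aggregation measured 20 min after dosing to gauge recovery of aggregation (functional kinetics). Mean of four determinations, with spread of results.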

Row | Structure (SMILES) | Log IC50 [1] | Recovery of ADP-induced platelet aggregation [2] [%]
1 | CCCSc1nc(N)c2ncn([C@@H]3O[C@H](COP(=O)(O)OP(=O)(O)C(F)(F)P(=O)(O)O)[C@@H](O)[C@H]3O)c2n1 | -8.16 | –
2 | Nc1ncnc2c1ncn2[C@@H]1O[C@H](COP(=O)(O)OP(=O)(O)C(Cl)(Cl)P(=O)(O)O)[C@@H](O)[C@H]1O | -3.5 | –
3 | CCSc1nc(N)c2ncn([C@@H]3O[C@H](COP(=O)(O)OP(=O)(O)C(Cl)(Cl)P(=O)(O)O)[C@@H](O)[C@H]3O)c2n1 | -6.53 | –
4 | CCCSc1nc(N)c2ncn([C@@H]3O[C@H](COP(=O)(O)OP(=O)(O)C(Cl)(Cl)P(=O)(O)O)[C@@H](O)[C@H]3O)c2n1 | -8.6 | 93
5 | Nc1ncnc2c1ncn2[C@@H]1O[C@H](COP(=O)(O)OP(=O)(O)C(F)(F)P(=O)(O)O)[C@@H](O)[C@H]1O | -3.5 | –
6 | CCCSc1nc(NCCSC)c2ncn([C@@H]3O[C@H](COP(=O)(O)OP(=O)(O)C(Cl)(Cl)P(=O)(O)O)[C@@H](O)[C@H]3O)c2n1 | -9.42 | 33

Continued, in another order:

Row | Log IC50 [1] | Structure (SMILES) | Recovery of ADP-induced platelet aggregation [2] [%]
7 | -8.87 | Nc1nc(SCCC(F)(F)F)nc2c1ncn2[C@@H]1O[C@H](COP(=O)(O)OP(=O)(O)C(Cl)(Cl)P(=O)(O)O)[C@@H](O)[C@H]1O | –
8 | -8.02 | COCCNc1nc(SCCC(F)(F)F)nc2c1ncn2[C@@H]1O[C@H](COP(=O)(O)OP(=O)(O)C(Cl)(Cl)P(=O)(O)O)[C@@H](O)[C@H]1O | 64
9 | -9.14 | O=P(O)(OC[C@H]1O[C@@H](n2cnc3c(NCC(F)(F)F)nc(SCCC(F)(F)F)nc32)[C@H](O)[C@@H]1O)OP(=O)(O)C(Cl)(Cl)P(=O)(O)O | 6
10 | -9.35 | CSCCNc1nc(SCCC(F)(F)F)nc2c1ncn2[C@@H]1O[C@H](COP(=O)(O)OP(=O)(O)C(Cl)(Cl)P(=O)(O)O)[C@@H](O)[C@H]1O [CANGRELOR] | 79
11 | -9.48 | CCCSc1nc(NCC(F)(F)F)c2ncn([C@@H]3O[C@H](COP(=O)(O)OP(=O)(O)C(Cl)(Cl)P(=O)(O)O)[C@@H](O)[C@H]3O)c2n1 | 10
12 | -7.81 | CCCSc1nc(NCCOC)c2ncn([C@@H]3O[C@H](COP(=O)(O)OP(=O)(O)C(Cl)(Cl)P(=O)(O)O)[C@@H](O)[C@H]3O)c2n1 | 48
